dFosB act-1 = mouse delta FosB homodimer activation; purified delta FosB, TAMRA-CDK5 oligo fluorescence polarization; percent of positive-control signal above neutral wells; 340,000 tested, 0.99% active; activation, % at 25 µM; AID 493131; P13346;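 active means mean activation above about 17%, with every replicate also reaching it, limit read from the data, passing the limit was not always enough; inconclusive means only one of the two conditions met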
PAX8 inh HTS = PAX8 transcriptional activity inhibition; RMG-I TPO-luciferase reporter, SteadyGlo, 24 h; inhibition, % at 12.6 µM; 360,000 tested, 1.2% active;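 active means mean replicate inhibition at least 60% with every replicate also reaching 60%; inconclusive means only one of the two criteria is met; inactive means mean below 60% and not all replicates reaching 60%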;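 further: luciferase light reporting Pax8 driven TPO promoter activity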
CDK5 p35 inh = inhibitors of human CDK5/p35 kinase; 330,000 tested, 0.01% active; inhibition, % at 10 µM; AID 488839; Recombinant CDK5/p35, ADP-Glo luminescence, 60 min; Q00535+Q15078;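 active means highest replicate inhibition of at least 50% and at least 75% of replicates reaching 50%; inconclusive means only one of the two criteria met; inactive means both criteria failed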
Target sequence (Q00535 whole entry, looked up): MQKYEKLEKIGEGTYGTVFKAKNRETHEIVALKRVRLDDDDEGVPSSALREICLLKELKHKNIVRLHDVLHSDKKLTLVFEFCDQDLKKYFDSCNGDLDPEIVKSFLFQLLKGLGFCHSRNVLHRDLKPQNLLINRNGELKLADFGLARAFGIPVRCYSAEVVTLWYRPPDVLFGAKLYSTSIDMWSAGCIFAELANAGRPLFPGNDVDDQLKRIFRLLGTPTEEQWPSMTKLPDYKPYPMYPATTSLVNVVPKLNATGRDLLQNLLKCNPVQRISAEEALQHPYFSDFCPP
Target sequence (Q15078 whole entry, looked up): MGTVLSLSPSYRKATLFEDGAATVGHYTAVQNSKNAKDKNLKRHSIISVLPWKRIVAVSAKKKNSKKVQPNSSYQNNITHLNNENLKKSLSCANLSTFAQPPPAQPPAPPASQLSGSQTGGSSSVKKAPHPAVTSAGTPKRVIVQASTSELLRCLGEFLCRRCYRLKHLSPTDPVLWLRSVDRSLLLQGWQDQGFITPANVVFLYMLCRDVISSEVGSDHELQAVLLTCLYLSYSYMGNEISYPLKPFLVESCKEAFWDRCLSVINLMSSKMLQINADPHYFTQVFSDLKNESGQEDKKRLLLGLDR
GSIS activator = GLuc luminescence reporter in INS-1E cells, primary screen for activators of glucose-dependent secretion of insulin; INS-1E GLuc reporter insulin secretion, 2-3 h; activation, % at 16.6 µM; 370,000 tested, 0.61% active; AID 743287;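 active means lowest replicate activation of at least 40%, so every replicate reaches that level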
HIV Env fusion = blocks HIV Env-driven cell-cell fusion; HeLa-JRFL Env/CEM21 cell fusion, luciferase; inhibition, % at 12.3 µM; 360,000 tested, 1.1% active; AID 651610;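 active means mean replicate inhibition score of at least 50 and every replicate individually at or above 50; inconclusive means only one of the two criteria met; inactive means mean below 50 and not all replicates reaching 50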
Cneo AK release = Cryptococcus neoformans lysis via adenylate kinase release | lysis activity, % at 15 µM | AID 651654 | C. neoformans lysis, adenylate kinase release luminescence, 4 h; normalised: neutral wells 0, clomiphene wells 100 | 360,000 tested, 0.2% active;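 active means mean lysis activity across replicates of at least 80%, whatever share of replicates individually reach that level; inactive means mean lysis activity below 80%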
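Material – log-phase Cryptococcus neoformans yeast cells · Input – 5 × 10^6 yeast cells/mL · Medium – fresh YPD growth medium · Doses – single compound concentration per well · Timing – static 4 h at 37 °C with compound, 1 h detection · Detection – adenylate kinase release luminescence · Read-out – signal increase indicating cell lysis · Control set – Clomiphene as positive lysis control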
dFosB act-2 = delta FosB (mouse) homodimer activation. purified delta FosB, TAMRA-CDK5 oligo fluorescence polarization; normalised: neutral wells 0, positive control 100. 2,400 tested, under 10 active. shares compounds with dFosB act-1. activation, % at 24.9 µM. AID 588690;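 active means highest replicate activation at or above 34% and every replicate reaching that threshold; inconclusive means meets only one of the two criteria; inactive means meets neither criterion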;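 further: higher polarization means more probe DNA bound by delta FosB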
Each line names hits and unclear results; the compound was inactive in the other large screens (follow-up assays come after a bar, where shown). Only some compounds are listed: those with a hit (about 2.9% of all), similar ones and a draw of the others.

CN(C)CCN(C(=O)c1ccco1)c1nc2cc3c(cc2s1)OCCO3	dFosB act-1 30.2 | dFosB act-2 inactive
CCOC(=O)C1=C(C)Nc2ccccc2S1	none
COc1ccc(NC(=O)Nc2ccc3c(c2)C(=O)N([C@H](C)CO)C[C@@H](C)[C@H](CN(C)S(=O)(=O)c2cccs2)O3)cc1	HIV Env fusion inconclusive (no result: dFosB act-1, PAX8 inh HTS, CDK5 p35 inh)
CCOc1cc2[nH]c(=S)n(Cc3ccc(C(=O)NCCN(CC)CC)cc3)c(=O)c2cc1OCC	dFosB act-1 25 | dFosB act-2 inactive
N#C/C(=C\c1cn(Cc2ccccc2F)c2ccccc12)C(=O)NCc1ccco1	dFosB act-1 24, GSIS activator 56 (no result: Cneo AK release) | dFosB act-2 inactive
O=C(O)c1ccc(COc2ccccc2/C=C2\NC(=O)N(Cc3ccc(F)cc3)C2=O)cc1	none (no result: Cneo AK release)
CC(=O)Nc1ccc(NC(=O)C(=O)NCC(c2ccco2)N2CCc3ccccc3C2)cc1 (stereo not given)	dFosB act-1 22 | dFosB act-2 inactive
O=C(N/N=C/c1cccc2ccccc12)c1cc2ccccc2o1	dFosB act-1 20 | dFosB act-2 inactive
O=C(NCC(c1ccco1)N1CCc2ccccc2C1)c1ccc(Cl)c([N+](=O)[O-])c1 (stereo not given)	none
O=C(CN1C(=O)S/C(=C\C=C\c2ccccc2)C1=O)Nc1ccc(O)cc1	dFosB act-1 61.4 (no result: PAX8 inh HTS, HIV Env fusion) | dFosB act-2 inactive
COc1ccccc1N1CCN(C2=Nc3cccc4cccc2c34)CC1	dFosB act-1 26 | dFosB act-2 inactive
O=C(OCC(O)C(O)C(O)COC(=O)c1ccccc1)c1ccccc1 (stereo not given)	none (no result: PAX8 inh HTS, HIV Env fusion)
C[C@@H]1CN([C@@H](C)CO)C(=O)c2cc(NC(=O)Nc3ccc(F)cc3)ccc2O[C@@H](C)CCCCO[C@@H]1CN(C)C(=O)C1CCCCC1	none (no result: dFosB act-1, CDK5 p35 inh)
O=C(Nc1ccc(Cl)cc1)NN1CC(=O)N(c2cccc(C(F)(F)F)c2)CC1=O	dFosB act-1 31 (no result: Cneo AK release) | dFosB act-2 inactive
Cc1cccc(NC(=O)CN2C(=O)S/C(=C\c3ccccn3)C2=O)c1	dFosB act-1 40.7 (no result: Cneo AK release) | dFosB act-2 inactive
O=C(OCC(O)C(O)C(O)C(SCc1ccccc1)SCc1ccccc1)c1ccccc1 (stereo not given)	dFosB act-1 22.8 | dFosB act-2 inactive
O=C(CCN1CCCCC1)N[C@H]1CC[C@H](CCn2cc(-c3ccccc3)nn2)O[C@H]1CO	none (no result: dFosB act-1, CDK5 p35 inh)
O=C(N/N=C/c1ccc2c(c1)OCO2)c1ccc(NC(=O)c2ccccc2Cl)cc1	dFosB act-1 22.6 | dFosB act-2 inactive
COc1ccccc1CNC(=O)C[C@@H]1CC[C@H]2[C@@H](COC[C@@H](O)CN2C(=O)Nc2ccc(C(F)(F)F)cc2)O1	none (no result: dFosB act-1, CDK5 p35 inh, HIV Env fusion)
O=C(Nc1ccccc1F)N1CCCCN2[C@H](C1)[C@H](c1ccc(/C=C/c3ccccc3)cc1)[C@@H]2CO	none (no result: dFosB act-1, CDK5 p35 inh, HIV Env fusion)
COC(=O)C1=C(C)N(Cc2ccccc2)C(=NCc2ccc(OC)cc2)N[C@H]1c1ccccc1	none
CS(=O)(=O)NNC(=O)c1csc(Cc2c(Cl)sc3ccc(Cl)cc23)n1	dFosB act-1 36 (no result: Cneo AK release) | dFosB act-2 inactive
COCC(=O)N1[C@@H](C#N)[C@@H](c2ccc(C#Cc3ccccc3F)cc2)[C@@H]1CO	none (no result: dFosB act-1, CDK5 p35 inh)
C[C@@H]1CN([C@H](C)CO)S(=O)(=O)c2ccc(C#CC3(O)CCCC3)cc2O[C@@H]1CN(C)C(=O)Cc1ccncc1	none (no result: dFosB act-1, CDK5 p35 inh)
Cc1nn(-c2ccccc2)c(C)c1/C=N/n1c(-c2ccc(C(C)(C)C)cc2)n[nH]c1=S	none (no result: PAX8 inh HTS, GSIS activator, HIV Env fusion)
C[C@H]1CN([C@@H](C)CO)C(=O)c2cc(NC(=O)NC3CCCCC3)ccc2O[C@H]1CN(C)Cc1ccc(Oc2ccccc2)cc1	none (no result: dFosB act-1, PAX8 inh HTS, CDK5 p35 inh, HIV Env fusion)
O=C(C[C@H]1C[C@@H]2c3cc(NC(=O)C4CCOCC4)ccc3O[C@@H]2[C@H](CO)O1)NC1CCCC1	none (no result: dFosB act-1, CDK5 p35 inh)
CC1CC(C)CN(S(=O)(=O)c2ccc3c(c2)oc(=O)n3CC(=O)N(C)Cc2ccccc2)C1 (stereo not given)	dFosB act-1 47 | dFosB act-2 inactive
NC(=O)NC(=O)COC(=O)c1ccccc1Oc1ccccc1	none (no result: PAX8 inh HTS, GSIS activator, HIV Env fusion)
CCNC(=O)Nc1ccc2c(c1)C(=O)N(C)[C@@H]1CC[C@H](CC(=O)NCc3cccc(F)c3)O[C@@H]1CO2	none (no result: dFosB act-1, CDK5 p35 inh)
CC(C)CC(=O)NN(C)c1nc(-c2ccccc2)nnc1C(F)(F)F	none (no result: GSIS activator)
COc1ccc2sc3cccc(NCCN(C)C)c3c(=O)c2c1	none (no result: dFosB act-1, CDK5 p35 inh, Cneo AK release)
COc1ccc2nc(NC(=O)C3CCCN(S(=O)(=O)c4cccs4)C3)sc2c1 (stereo not given)	dFosB act-1 inconclusive (no result: PAX8 inh HTS, GSIS activator, HIV Env fusion)
C[C@@H]1CN([C@@H](C)CO)C(=O)c2ccccc2-c2ccccc2CO[C@H]1CN(C)S(=O)(=O)c1cn(C)cn1	none (no result: dFosB act-1, CDK5 p35 inh)
O=C(COC(=O)c1cc(Cl)ccc1O)Nc1ccc2c(c1)OCCO2	dFosB act-1 30 (no result: HIV Env fusion) | dFosB act-2 inactive
CNC(=O)c1ccc(-c2ccc(Cl)c(Cl)c2)s1	dFosB act-1 21 (no result: Cneo AK release) | dFosB act-2 inactive
COc1cccc2c1[C@@H]1CN(CCCCn3c(=O)[nH]c4c(sc5ncc(-c6ccccc6)nc54)c3=O)C[C@@H]1CO2	dFosB act-1 40 | dFosB act-2 inactive
Cc1cc2cc(C)c3nnc(SCC(=O)Nc4ccc(S(=O)(=O)N5CCCCC5)cc4)n3c2cc1C	dFosB act-1 22 (no result: GSIS activator, Cneo AK release) | dFosB act-2 inactive
N#C[C@H]1[C@H](c2ccc(C3=CCCC3)cc2)[C@@H](CO)N1C(=O)NC1CCCC1	none (no result: dFosB act-1, CDK5 p35 inh)
OC[C@@H]1[C@H](c2ccc(-c3cccc(F)c3)cc2)[C@H]2CN(CCC(F)(F)F)CCCCN12	none (no result: dFosB act-1, CDK5 p35 inh, HIV Env fusion)
O=C(/C=C/c1ccc(F)cc1)NC(=S)Nc1ccccc1C(=O)NC1CCCCC1	dFosB act-1 22 (no result: PAX8 inh HTS, GSIS activator, HIV Env fusion, Cneo AK release) | dFosB act-2 inactive
Cc1noc(C)c1NC(=O)Nc1ccc2c(c1)CC(=O)N([C@H](C)CO)C[C@@H](C)[C@H](CN(C)Cc1ccccc1)O2	none (no result: dFosB act-1, CDK5 p35 inh)
NCCNc1ccc([N+](=O)[O-])c(Sc2nc3ccccc3[nH]2)c1	dFosB act-1 25 (no result: Cneo AK release) | dFosB act-2 inactive
O=C(C[C@H]1C[C@H]2c3cc(NC(=O)Cc4ccncc4)ccc3O[C@H]2[C@H](CO)O1)NCC1CC1	none (no result: dFosB act-1, CDK5 p35 inh)
C=CCN(c1ccccc1OC)S(=O)(=O)c1cccc(C(=O)NCC(c2ccc(OC)cc2)N2CCCC2)c1 (stereo not given)	dFosB act-1 27.3 | dFosB act-2 inactive
CCC(=O)N1CC2(C1)CN(S(C)(=O)=O)[C@@H](CO)c1c2c2ccc(OC)cc2n1C	none (no result: dFosB act-1, PAX8 inh HTS, CDK5 p35 inh, HIV Env fusion, Cneo AK release)
c1ccc2[nH]c(CSc3nnc(-c4ccncc4)o3)nc2c1	none (no result: PAX8 inh HTS, GSIS activator, HIV Env fusion)
C[C@@H]1CN([C@@H](C)CO)C(=O)c2cc(-c3cncnc3)cnc2O[C@H]1CN(C)C(=O)c1ccccc1F	none (no result: dFosB act-1, PAX8 inh HTS, CDK5 p35 inh)

Compound activity (PubChem)
